pIC50: −log10 of the molar value. Calls of active or inactive are those of the source. No cut-off for these calls is given here.
Key:
[1] = Toxicity in BALB/c mouse xenografted with human MDA-MB-231 cells assessed as side effects at 5.7 mg/kg,iv administrated once per week for 3 weeks; format: organism-based; conditions: in vivo, 504 h
Procedure, shortened: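 Nude BALB/c nu/nu mice received subcutaneous human tumour cells into the right flank. Dosing started at mean tumour volume of 100–120 mm3, iv once weekly for 3 weeks; the taxane arm was an equimolar control. Body weight and overt side effects were monitored. Mean ± SEM, n = 8.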

[2] = Toxicity in BALB/c mouse injected with mouse 4T1 cells assessed as body weight loss at 5.7 mg/kg,iv in presence of compound 5b administrated once per week for 4 weeks; format: organism-based; conditions: in vivo, 672 h
4T1 [3] = experiment: Antitumor activity against mouse 4T1 cells implanted in BALB/c mouse assessed as decrease in spleen MDSC cells at 5.7 mg/kg,iv measured after 28 days (reference value: 38%); format: functional; parameters: scale not given: the % may be the effect or the level left; conditions: time 28 day
Procedure, shortened: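 Splenocytes taken from 4T1 fat-pad tumor-bearing BALB/c mice after 28 days of tumor growth with weekly iv dosing. Cells stained with anti-CD11b PE and anti-Gr-1 FITC, and the Gr-1+CD11b+ percentage scored by flow cytometry. Eight mice per treated group, five naive. Mean ± SEM.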

4T1 [4] = experiment: Antitumor activity against mouse 4T1 cells xenografted with BALB/c mouse assessed as decrease in tumor volume at 5.7 mg/kg,iv administrated once per week for 4 weeks; format: functional, organism-based
Procedure, shortened: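 4T1 cells injected into mammary fat pads of BALB/c mice. Dosing iv once per week for 4 weeks, saline vehicle; single-agent arms were given alone or with the peptide component (5b or 6). Endpoints were body weight, tumour volume, tumour weight, lung metastatic nodule count and lung metastasis score. Mean ± SEM, n = 10; ANOVA and Student's t test.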

4T1 [5] = experiment: Antitumor activity against mouse 4T1 cells implanted in BALB/c mouse assessed as decrease in serum IL-6 level at 10 mg/kg,iv administrated once per week for 4 weeks by ELISA; format: functional, organism-based
Procedure, shortened: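 4T1 fat-pad model in BALB/c mice, iv 5–20 mg/kg once weekly for 4 weeks, with vehicle and naive groups; serum MMP9, TIMP-1, IL-6 and S100A9 measured by mouse ELISA kits.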

[6] = AUC (0-t) in female Beagle dog at 2 mg/kg,iv measured upto 24 hrs; format: ADME, organism-based, Canis lupus familiaris; parameters: dose 2 mg/kg, time < 24 hrs, route iv; conditions: in vivo
Procedure, shortened: (§1)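 Single iv dose: rats 2, 4 or 8 mg/kg by intravenous injection; Beagle dogs 1, 2 or 4 mg/kg by intravenous infusion. Plasma concentration–time data were analysed by sex and pooled. Reported parameters: Cmax, Tmax, AUC0−t, AUC0−∞, MRT0−∞, t1/2, CL, Vss, given as mean ± SD.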

[7] = Tmax in female Beagle dog at 1 mg/kg,iv measured upto 24 hrs; format: ADME, organism-based, Canis lupus familiaris; conditions: in vivo
[8] = AUC (0-t) in male Beagle dog at 4 mg/kg,iv measured upto 24 hrs; format: ADME, organism-based, Canis lupus familiaris; parameters: dose 4 mg/kg, time < 24 hrs, route iv; conditions: in vivo; procedure, shortened: as §1
[9] = Clearance in rat at 4 mg/kg,iv measured upto 24 hrs; format: ADME, organism-based; conditions: in vivo
Procedure, shortened: (§2)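 Rats were given a single iv injection at 2, 4 or 8 mg/kg. Plasma parent drug and released docetaxel were followed over time. Cmax, Tmax, AUC, MRT, t1/2, CL and Vss were reported for males, females and all animals combined.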

[10] = Stability in monkey hepatocyte assessed as compound remaining at 3 uM incubated upto 120 mins; format: ADME, cell-based, Macaca mulatta; conditions: rhesus monkey, hepatocytes, 2 h
[11] = Drug metabolism in rat bile assessed as metabolite docetaxel formation at 4 mg/kg,iv measured after 24 hrs; format: ADME, organism-based; conditions: in vivo
[12] = Toxicity in BALB/c mouse xenografted with human HCT-116 cells assessed as body weight loss at 10 mg/kg,iv administrated once per week for 3 weeks; format: organism-based; conditions: in vivo, 504 h
[13] = Cmax in female Beagle dog at 4 mg/kg,iv measured upto 24 hrs; format: ADME, organism-based, Canis lupus familiaris; parameters: time < 24 hrs, dose 4 mg/kg, route iv; conditions: in vivo
Procedure, shortened: (§3)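 Beagle dogs were given a single iv infusion at 1, 2 or 4 mg/kg. Plasma parent drug and released docetaxel were followed over time. Cmax, Tmax, AUC, MRT, t1/2, CL and Vss were reported by sex and for all dogs combined.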

[14] = AUC (0-t) in male rat at 2 mg/kg,iv measured upto 24 hrs; format: ADME, organism-based; parameters: time < 24 hrs, dose 2 mg/kg, route iv; conditions: in vivo; procedure, shortened: as §1
[15] = Toxicity in BALB/c mouse xenografted with human NCI-H1975 cells assessed as body weight loss at 10 mg/kg,iv administrated once per week for 3 weeks; format: organism-based; conditions: in vivo, 504 h
4T1 [16] = experiment: Synergistic antitumor activity against mouse 4T1 cells xenografted with BALB/c mouse assessed as decrease in tumor weight at 10 mg/kg,iv administrated in combination with doxorubicin once per week for 4 weeks; format: functional, organism-based
[17] = AUC (0-infinity) in rat at 8 mg/kg,iv measured upto 24 hrs; format: ADME, organism-based; parameters: time < 24 hrs, dose 8 mg/kg, route iv; conditions: in vivo; procedure, shortened: as §1
4T1 [18] = experiment: Antitumor activity against mouse 4T1 cells implanted in BALB/c mouse assessed as decrease in MMP9 mRNA expression in lung at 20 mg/kg,iv administrated qd for 2 days by qRT-PCR analysis; format: functional, organism-based; conditions: time 2.0 day
Procedure, shortened: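 Day 19 after 4T1 implantation, mice randomised into five groups; iv vehicle or 20 mg/kg plus ip C12-iE-DAP (50 μg/mouse) and MDP (100 μg/mouse) once daily for 2 days; killed after 48 h; lung mRNA for MMP8, MMP9, PROK2, S100A8, S100A9 and IL-1β by qPCR; mean ± SEM.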

[19] = Volume of distribution at steady state in male Beagle dog at 4 mg/kg,iv measured upto 24 hrs; format: ADME, organism-based, Canis lupus familiaris; conditions: in vivo, read-out: Vdss
[20] = Half life in Beagle dog at 2 mg/kg,iv measured upto 24 hrs; format: ADME, organism-based, Canis lupus familiaris; conditions: in vivo
4T1 [21] = experiment: Antitumor activity against mouse 4T1 cells implanted in BALB/c mouse assessed as decrease in spleen MMP2 expression level at 5 to 20 mg/kg,iv administrated once per week for 4 weeks by western blot assay; format: functional, organism-based; conditions: dose 5-20 mg/kg
Procedure, shortened: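 4T1 fat-pad model in BALB/c mice, iv once weekly for 4 weeks; MMP9, MMP2 and NOD1 in spleen, lung and tumour by western blot, β-actin loading control; bands averaged over five mice per group, representative of two independent experiments.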

[22] = Cmax in mouse plasma implanted with mouse 4T1 cells at 10 mg/kg,iv measured upto 72 hrs; format: ADME, organism-based; parameters: dose 10 mg/kg, time < 72 hrs, route iv
Procedure, shortened: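 BALB/c mice carried 4T1 cells implanted in the mammary fat pad and received a single iv dose of 10 mg/kg. Parent drug and released docetaxel were assayed in plasma and tumor tissue up to 72 h. Parameters came from noncompartmental analysis, n = 6, mean ± SD.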

[23] = Clearance in Beagle dog at 4 mg/kg,iv measured upto 24 hrs; format: ADME, organism-based, Canis lupus familiaris; conditions: in vivo; procedure, shortened: as §3
[24] = Clearance in female rat at 4 mg/kg,iv measured upto 24 hrs; format: ADME, organism-based; conditions: in vivo; procedure, shortened: as §2
OVCAR-3 = experiment: Antiproliferative activity against human OVCAR-3 cells assessed inhibition of cell growth incubated for 72 hrs by SRB assay; format: functional, cell-based; conditions: OVCAR-3, 72 h
[25] = AUC (0-infinity) in male rat at 2 mg/kg,iv measured upto 24 hrs; format: ADME, organism-based; parameters: dose 2 mg/kg, time < 24 hrs, route iv; conditions: in vivo; procedure, shortened: as §1
[26] = Cmax in female rat at 8 mg/kg,iv measured upto 24 hrs; format: ADME, organism-based; parameters: time < 24 hrs, dose 8 mg/kg, route iv; conditions: in vivo; procedure, shortened: as §2
[27] = Toxicity in male Sprague-Dawley rat assessed as maximal non-toxic dose at iv administration; format: organism-based; conditions: in vivo, read-out: MNTD
[28] = AUC (0-t) in Beagle dog at 4 mg/kg,iv measured upto 24 hrs; format: ADME, organism-based, Canis lupus familiaris; parameters: dose 4 mg/kg, time < 24 hrs, route iv; conditions: in vivo; procedure, shortened: as §1
[29] = AUC (0-infinity) in Beagle dog at 1 mg/kg,iv measured upto 24 hrs; format: ADME, organism-based, Canis lupus familiaris; parameters: dose 1 mg/kg, time < 24 hrs, route iv; conditions: in vivo; procedure, shortened: as §1

## CC(=O)O[C@@]12CO[C@@H]1C[C@H](O)[C@@]1(C)C(=O)[C@H](O)C3=C(C)[C@@H](OC(=O)[C@H](O)[C@@H](NC(=O)OC(C)(C)C)c4ccccc4)C[C@@](O)([C@@H](OC(=O)c4ccccc4)[C@H]21)C3(C)C [DOCETAXEL ANHYDROUS]
[1]
  Activity: Non-Toxic
[2]
  Activity: Non-Toxic
4T1 [3]
  Activity: 36.4%
4T1 [4]
  Activity: Active

## CC(=O)O[C@@]12CO[C@@H]1C[C@H](O)[C@@]1(C)C(=O)[C@H](O)C3=C(C)[C@@H](OC(=O)[C@H](OC(=O)CCC(=O)NCCCC[C@H](NC(=O)CC[C@@H](NC(=O)[C@H](C)NC(=O)/C=C/c4ccc(F)cc4Cl)C(N)=O)C(=O)O)[C@@H](NC(=O)OC(C)(C)C)c4ccccc4)C[C@@](O)([C@@H](OC(=O)c4ccccc4)[C@H]21)C3(C)C
4T1 [5]
  Activity: Active
[6]
  AUC(0-t) at 24 h: 6.97 µg·h/mL
[7]
  Tmax: 30 min
[8]
  AUC(0-t) at 24 h: 15.2 µg·h/mL
[9]
  clearance: 0.253 L/h/kg
[10]
  Stability: Stable
[11]
  Drug metabolism: Metabolite_Detected
[12]
  Activity: Non-Toxic
[13]
  Cmax: 30.8 µg/mL
[14]
  AUC(0-t) at 24 h: 6.09 µg·h/mL
[15]
  Activity: Non-Toxic
4T1 [16]
  Activity: Active
[17]
  AUC(0-inf): 46.1 µg·h/mL
4T1 [18]
  Activity: Active
[19]
  Vd: 0.075 L/kg
[20]
  half-life: 30.5 min
4T1 [21]
  Activity: inactive
[22]
  Cmax: 14.7 µM
[23]
  clearance: 0.257 L/h/kg
[24]
  clearance: 0.308 L/h/kg
OVCAR-3
  pIC50: 7.79
[25]
  AUC(0-inf): 6.12 µg·h/mL
[26]
  Cmax: 62.5 µg/mL
[27]
  NOAEL: 4 mg/kg
[28]
  AUC(0-t) at 24 h: 17.2 µg·h/mL
[29]
  AUC(0-inf): 1.64 µg·h/mL
